Reference: ChEMBL document CHEMBL2069262, “Stimulation of Glucose-Dependent Insulin Secretion by a Potent, Selective sst3 Antagonist” (ACS Med Chem Lett, 2012)
The source made the active and inactive calls. The calls are words filed in the database; no cut-off is given here. Positions of bridges follow the written chain, without caps; N, C: chain ends. Non-standard residues stand in square brackets, D forms with d. Residues, ends and D or L forms follow the SMILES beside them. *: point of attachment. Threoninol(2S,3R) = C[C@@H](O)[C@H](CO)N*

Experiments:
[1] = target: Voltage-gated inwardly rectifying potassium channel KCNH2 (Homo sapiens, UniProt Q12809); assay: Displacement of [35S]MK499 from human Erg expressed in HEK293 cells after 60 mins by scintillation counting; assay type: cell-based
[2] = target: T1, Somatostatin receptor type 3 (Homo sapiens, UniProt P32745); assay type: functional, cell-based, CHO
[3] = target: T1, Somatostatin receptor type 3; assay: Displacement of [125I]SS-14 from human SST3 receptor expressed in CHO cells after 60 mins by scintillation counting; assay type: cell-based
[4] = Inhibition of glucose-stimulated insulin secretion in C57BL/6J mouse pancreatic islets at 50 nM after 1 hr by ELISA; assay type: functional, Pancreatic islet; parameters: scale not given: the % may be the effect or the level left
Outline: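 Islets isolated from normal C57BL/6J mice were incubated at basal (2 mM) and stimulatory (16 mM) glucose, and insulin secretion was measured. DMSO served as the negative control and GLP-1 at 10 nM as the positive control. n = 4.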

[5] = Half life in C57BL/6N mouse at 1 mg/kg, iv and 2 mg/kg, po; assay type: ADME, organism-based; settings: in vivo
[6] = Clearance in C57BL/6N mouse at 1 mg/kg, iv and 2 mg/kg, po; assay type: ADME, organism-based; settings: in vivo
[7] = Volume of distribution at steady state in C57BL/6N mouse at 1 mg/kg, iv and 2 mg/kg, po; assay type: ADME, organism-based; settings: in vivo, read-out: Vdss
[8] = Cmax in C57BL/6N mouse at 2 mg/kg, po; assay type: ADME, organism-based; parameters: dose 2 mg/kg, route oral; settings: in vivo
[9] = target: Voltage-gated L-type calcium channel (Homo sapiens, UniProt Q13936+Q13698+Q01668+O60840); assay: Binding affinity to L-type calcium channel
[10] = Oral bioavailability in C57BL/6N mouse at 2 mg/kg; assay type: ADME, organism-based; settings: in vivo
[11] = test system: Mus musculus; assay: Dose normalized AUC in C57BL/6N mouse at 2 mg/kg, po; assay type: ADME, organism-based; parameters: dose 2 mg/kg, route oral; settings: in vivo
[12] = Activation of glucose-stimulated insulin secretion in C57BL/6J mouse pancreatic islets at 10 nM after 1 hr by ELISA in presence of 16 mM glucose relative to DMSO; assay type: functional; settings: Pancreatic islet
Outline: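 Pancreatic islets were isolated from normal C57BL/6J mice. Insulin secretion was measured at 2 and 16 mM glucose. Treatments were test agent at 10 μM, octreotide at 50 nM, the two combined, DMSO as negative control and GLP-1 at 10 nM as positive control. n = 4.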

Voltage-gated inwardly rectifying potassium channel KCNH2, sequence (Q12809 whole entry): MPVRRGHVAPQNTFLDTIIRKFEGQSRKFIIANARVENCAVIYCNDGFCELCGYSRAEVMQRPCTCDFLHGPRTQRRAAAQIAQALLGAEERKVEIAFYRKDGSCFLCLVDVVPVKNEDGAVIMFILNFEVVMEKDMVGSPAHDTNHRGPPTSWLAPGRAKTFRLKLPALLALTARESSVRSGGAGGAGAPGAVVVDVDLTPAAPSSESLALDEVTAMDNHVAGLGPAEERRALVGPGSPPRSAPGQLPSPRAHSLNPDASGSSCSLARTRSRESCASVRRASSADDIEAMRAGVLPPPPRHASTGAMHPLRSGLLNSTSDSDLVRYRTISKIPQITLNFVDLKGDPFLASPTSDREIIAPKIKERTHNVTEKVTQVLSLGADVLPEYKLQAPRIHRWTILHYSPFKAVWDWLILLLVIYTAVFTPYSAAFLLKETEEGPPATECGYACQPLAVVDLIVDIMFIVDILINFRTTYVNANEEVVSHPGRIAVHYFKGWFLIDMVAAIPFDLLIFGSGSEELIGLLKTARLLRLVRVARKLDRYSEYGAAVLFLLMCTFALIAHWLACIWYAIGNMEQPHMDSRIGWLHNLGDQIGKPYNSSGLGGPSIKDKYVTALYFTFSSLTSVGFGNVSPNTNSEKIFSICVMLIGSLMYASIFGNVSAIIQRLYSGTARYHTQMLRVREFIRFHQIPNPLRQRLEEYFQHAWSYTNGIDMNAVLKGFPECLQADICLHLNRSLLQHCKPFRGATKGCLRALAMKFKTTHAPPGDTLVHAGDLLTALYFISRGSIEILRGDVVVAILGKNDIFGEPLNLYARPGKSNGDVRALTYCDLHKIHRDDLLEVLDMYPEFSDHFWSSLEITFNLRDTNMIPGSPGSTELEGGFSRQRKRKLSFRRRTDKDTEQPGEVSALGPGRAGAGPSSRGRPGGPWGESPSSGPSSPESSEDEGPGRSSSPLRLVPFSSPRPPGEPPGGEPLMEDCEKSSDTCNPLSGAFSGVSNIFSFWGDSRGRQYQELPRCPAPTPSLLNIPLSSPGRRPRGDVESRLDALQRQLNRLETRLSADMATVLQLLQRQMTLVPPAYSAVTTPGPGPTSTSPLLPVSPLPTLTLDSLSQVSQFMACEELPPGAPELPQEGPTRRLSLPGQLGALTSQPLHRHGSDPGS
T1 sequence (P32745 whole entry): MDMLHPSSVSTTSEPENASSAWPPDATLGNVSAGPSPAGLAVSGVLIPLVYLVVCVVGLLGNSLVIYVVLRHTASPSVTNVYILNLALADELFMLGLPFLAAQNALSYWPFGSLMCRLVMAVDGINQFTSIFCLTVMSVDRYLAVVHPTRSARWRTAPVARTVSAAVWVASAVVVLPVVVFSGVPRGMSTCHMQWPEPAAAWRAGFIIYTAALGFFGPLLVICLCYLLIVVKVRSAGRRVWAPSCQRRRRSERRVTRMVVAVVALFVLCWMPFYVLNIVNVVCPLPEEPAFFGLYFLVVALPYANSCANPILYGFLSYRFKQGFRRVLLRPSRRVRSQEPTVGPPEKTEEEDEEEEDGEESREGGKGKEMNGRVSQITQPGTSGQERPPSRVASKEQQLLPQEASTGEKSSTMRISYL

IC50 [2] [nM] | IC50 [3] [nM] | Compound | IC50 [1] [nM] | also measured
66 | 4 | COC(=O)N1CCC(C2N[C@@H](c3nc(-c4ccccc4)c[nH]3)Cc3c2[nH]c2ccccc32)CC1 (some centres not stated) | 700 | –
10 | 1.7 | c1ccc(-c2c[nH]c([C@H]3Cc4c([nH]c5ccccc45)C(C4CCSCC4)N3)n2)cc1 (some centres not stated) | 120 | –

Continued, compound first:

Compound | IC50 [2] [nM] | IC50 [3] [nM] | IC50 [1] [nM] | also measured
C[C@@H](O)[C@H](CO)NC(=O)[C@@H]1CSSC[C@H](NC(=O)[C@H](N)Cc2ccccc2)C(=O)N[C@@H](Cc2ccccc2)C(=O)N[C@H](Cc2c[nH]c3ccccc23)C(=O)N[C@@H](CCCCN)C(=O)N[C@@H]([C@@H](C)O)C(=O)N1 (H-[dF]CF[dW]KTC-{Threoninol(2S,3R)}; disulfide 2-7) | – | – | – | Activity [4]: 39%
CNC(=O)N1CCC(C2N[C@@H](c3nc(-c4ccccc4)c[nH]3)Cc3c2[nH]c2ccccc32)CC1 (some centres not stated) | 180 | 35 | 240 | –
c1ccc(-c2c[nH]c([C@H]3Cc4c([nH]c5ccccc45)[C@H](C4CCOCC4)N3)n2)cc1 | 1200 | 390 | – | –
c1ccc(-c2c[nH]c([C@H]3Cc4c([nH]c5ccccc45)C(C4CCCCC4)N3)n2)cc1 (some centres not stated) | – | – | – | half-life [5]: 8.4 min; clearance [6]: 95 mL/min/kg; Vd [7]: 8.1 L/kg; Cmax [8]: 60 nM; IC50 [9]: 308 nM; bioavailability [10]: 15%; AUC/dose [11]: 0.07 µM·h/mg
CC(C)(C)OC(=O)N1CCC(C2N[C@@H](c3nc(-c4ccccc4)c[nH]3)Cc3c2[nH]c2ccccc32)CC1 (some centres not stated) | 1000 | 7 | – | –
CC[C@H](C)[C@H](NC(=O)[C@H](Cc1ccccc1)NC(=O)[C@H](CCC(=O)O)NC(=O)[C@H](CCCCN)NC(=O)[C@H](C)NC(=O)[C@H](C)NC(=O)[C@H](CCC(N)=O)NC(=O)CNC(=O)[C@H](CCC(=O)O)NC(=O)[C@H](CC(C)C)NC(=O)[C@H](Cc1ccc(O)cc1)NC(=O)[C@H](CO)NC(=O)[C@H](CO)NC(=O)[C@@H](NC(=O)[C@H](CC(=O)O)NC(=O)[C@H](CO)NC(=O)[C@@H](NC(=O)[C@H](Cc1ccccc1)NC(=O)[C@@H](NC(=O)CNC(=O)[C@H](CCC(=O)O)NC(=O)[C@H](C)N[C@@H](Cc1cnc[nH]1)C(=O)O)[C@@H](C)O)[C@H](C)O)C(C)C)C(=O)N[C@@H](C)C(=O)N[C@@H](Cc1c[nH]c2ccccc12)C(=O)N[C@@H](CC(C)C)C(=O)N[C@H](C(=O)N[C@@H](CCCCN)C(=O)NCC(=O)N[C@@H](CCCNC(=N)N)C(N)=O)C(C)C | – | – | – | Activity [12]: Active
